In the library only some 3% were active in any assay of this set; here they are far more common.
beta cell repl – inducers of beta-cell replication in MIN6 cells | MIN6 cells proliferation, ATPlite luminescence, 48 h; cells starved in 0.2% serum; 100% = growth in 10% serum | AID 2380 | proliferation, % at 10 µM | hit rate 0.29% among 330,000;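 active = compounds whose signal lies at least 3.5 SD above the mean of all wells on their plate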
UBC13 inh – blocks human UBC13 polyubiquitin chain formation; TR-FRET; inhibition, % at 20 µM; hit rate 0.47% among 330,000; AID 485273; in the data active = inhibition above about 45%, passing the limit was not always enough
Target sequence (P61088 whole entry, looked up): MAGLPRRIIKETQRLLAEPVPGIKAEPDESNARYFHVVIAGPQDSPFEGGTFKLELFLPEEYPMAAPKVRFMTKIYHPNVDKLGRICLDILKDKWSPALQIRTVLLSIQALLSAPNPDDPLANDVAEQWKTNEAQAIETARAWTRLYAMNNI
MPTP inh – blocks calcium-induced mitochondrial swelling; hit rate 1.4% among 360,000; isolated mouse mitochondria, Ca2+ swelling absorbance, 30 min; AID 602449; inhibition, % at 10 µM;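 active = inhibition of 50% or more, scaled per plate between neutral and stimulator controls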
Granule exo inh – blocks lytic granule exocytosis; TALL-104 LAMP-1 surface exposure, flow cytometry; cells stimulated with thapsigargin and PMA; inhibition, % at 10 µM; hit rate 0.66% among 360,000; AID 651702;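 active = inhibition above about 55%, limit read from the data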
Apaf-1 inh – human Apaf-1 inhibition; O14727; reconstituted apoptosome caspase-3 activity, DEVD-Rh110 fluorescence; inhibition, % at 20 µM; hit rate 0.71% among 330,000; AID 489030; active = inhibition of at least 40% at 20 µM
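Assay system – apoptosome proteins · Medium – Hepes buffer, pH 7.5 · Also added – cytochrome c with DEVD-Rh110 · Timing – 30 min compound preincubation, 50 min activation, room temperature · Detection – Rh110 fluorescence, excitation 480 nm, emission 540 nm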
iPSC survival up – hiPSC single-cell survival enhancement. ATPlite luminescence; 100% = ROCK inhibitor wells, 0% = DMSO. hit rate 0.044% among 360,000. AID 602274. survival enhancement, % at 20 µM; in the data active = survival enhancement above about 18%;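 note: cells exposed to compounds for 16 hours before the ATP read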
Apaf-1 inh conf2 – Apaf-1 inhibition, single-dose confirmed; inhibition, % at 20 µM; AID 504614; shares compounds with Apaf-1 inh; reconstituted apoptosome, caspase-3 DEVD-Rh110 fluorescence; hit rate 25% among 1,800;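 active = mean inhibition of at least 40% at 20 µM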
Rh110 quench – Rh110 signal interference in Apaf-1 inhibitor counter-screen | shares compounds with Apaf-1 inh | AID 504615 | Rh110 fluorescence interference, quenched caspase reaction | activation (fluorescence interference), % at 20 µM | 1,800 tested, under 10 active;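 active = signal rise of 40% or more at 20 µM, treated as a fluorescence artifact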
Of the large screens only hits and unclear results are named; the others gave an inactive call (follow-up assays come after a bar, where shown).

CCOc1ccc(CNC(=O)Nc2ccccc2)cc1	none
COc1ccccc1NC(=S)Nc1cccc2cnccc12	Apaf-1 inh 97 | Apaf-1 inh conf2 inactive | Rh110 quench inactive
Cc1ccc(S(=O)(=O)NC(C)C(=O)Nc2cccc([N+](=O)[O-])c2)cc1 (configuration not stated)	none
Cc1ccc(-c2nc3cc(NC(=O)C(C)C)ccc3o2)cc1	none
Cc1ccc(NC(=S)Nc2cccc3ccccc23)cc1	none
CCOC(=O)c1c(NC(=O)c2ccncc2)sc(C)c1C	none
COc1ccc(Br)cc1CNc1ccc(O)cc1	Apaf-1 inh 95 | Apaf-1 inh conf2 inactive | Rh110 quench inactive
COc1ccc(NC(=O)c2cccc3c2C(=O)N(C2CCCCC2)C3)cc1	none
Cc1cccc(NC(=S)Nc2cccc3ccccc23)c1	Apaf-1 inh 93 | Apaf-1 inh conf2 inactive | Rh110 quench inactive
Cc1cc(/C=C(\C#N)c2nc3ccccc3[nH]2)c(C)n1C	none
Cc1c(CCOC(=O)c2cc([N+](=O)[O-])cc([N+](=O)[O-])c2)sc[n+]1CC(=O)c1ccccc1	none
O=[N+]([O-])c1ccc(/C=N/N/C(=N/c2ccccn2)c2ccccn2)cc1	none
CCCCN1C(=O)C(=O)N(CC(=O)Nc2sc(C)c(C)c2C(=O)OC)C1=O	none
Cc1c(CCOC(=O)C23CC4CC(CC(C)(C4)C2)C3)sc[n+]1CC(=O)c1ccccc1	none
COc1ccc(C(=O)Nc2cccc(C(C)=O)c2)cc1S(=O)(=O)N1CCOCC1	none
O=C(NC(NC(=S)Nc1ccccc1C(=O)O)C(Cl)(Cl)Cl)c1cccc([N+](=O)[O-])c1 (configuration not stated)	none
C=CCC[C@@H](Cc1ccc(F)cc1)C(=O)OC[C@@H]1CCCN1C(=O)[C@@H](CC=C)CC(=O)N(CCO)Cc1ccccc1	Apaf-1 inh 48 | Apaf-1 inh conf2 inactive | Rh110 quench inactive
CSc1ccccc1NC(=O)COc1ccc2c(c1)OCO2	Apaf-1 inh 45 | Apaf-1 inh conf2 inactive | Rh110 quench inactive
Cc1ccc(-n2c(SCC(=O)N(C)C)nnc2-c2ccco2)cc1	none
COc1ccc2c(-c3ccc(OCCN4CCCCC4)cc3)c(-c3ccccc3OC)sc2c1	Granule exo inh 66, Apaf-1 inh 60 (no result: beta cell repl, UBC13 inh) | Apaf-1 inh conf2 inactive | Rh110 quench inactive
COc1ccccc1-c1sc2ccccc2c1-c1ccc(OCCN2CCCCC2)cc1	Apaf-1 inh 62 (no result: beta cell repl, UBC13 inh) | Apaf-1 inh conf2 inactive | Rh110 quench inactive
CCN(CC(=O)NCCCn1ccnc1)S(=O)(=O)c1ccc(C)cc1	none
C=CCC[C@@H](Cc1ccc(F)cc1)C(=O)OC[C@@H]1CCCN1C(=O)[C@H](CC=C)CC(=O)N[C@H](CO)Cc1ccccc1	Apaf-1 inh 43 | Apaf-1 inh conf2 inactive | Rh110 quench inactive
COc1cc(/C=C(\C#N)c2nc3ccc(C)cc3[nH]2)c([N+](=O)[O-])cc1OC	none
CC(C)CCn1c(N)c(S(=O)(=O)c2cccs2)c2nc3ccccc3nc21	Apaf-1 inh 51 | Apaf-1 inh conf2 inactive | Rh110 quench inactive
CC1(C)CC(=O)C(C=Nc2ccc(O)c(N=CC3=C(O)CC(C)(C)CC3=O)c2)=C(O)C1	Apaf-1 inh 47 | Apaf-1 inh conf2 inactive | Rh110 quench inactive
O=C1NC[C@@H](CCCCN2C[C@H](Cc3ccccc3)N(CC3CCCCC3)C(=O)C2=O)N(Cc2ccccc2)C1=O	none (no result: beta cell repl, UBC13 inh, Apaf-1 inh)

High-throughput results from PubChem.
